NPR1 activator: GC-A (human) enzyme activation; HEK293 GC-A cells, cGMP TR-FRET, EC30 ANP; 0% at EC30 ANP, 100% saturating ANP; activation, % at 10 µM; P16066; 0.14% of 370,000 active; in the data active means activation above about 40%
GC-B act: GC-B (human) receptor activation | activation, % at 10 µM | P20594 | HEK293-GC-B cells, CNP EC30, cGMP TR-FRET; 0% at EC30 CNP, 100% saturating CNP | AID 1920062 | 0.11% of 370,000 active;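 active means activation at 10 µM reaching about 35% in either raw or pattern-adjusted values, limit read from the data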
Target sequence (P20594 whole entry, looked up): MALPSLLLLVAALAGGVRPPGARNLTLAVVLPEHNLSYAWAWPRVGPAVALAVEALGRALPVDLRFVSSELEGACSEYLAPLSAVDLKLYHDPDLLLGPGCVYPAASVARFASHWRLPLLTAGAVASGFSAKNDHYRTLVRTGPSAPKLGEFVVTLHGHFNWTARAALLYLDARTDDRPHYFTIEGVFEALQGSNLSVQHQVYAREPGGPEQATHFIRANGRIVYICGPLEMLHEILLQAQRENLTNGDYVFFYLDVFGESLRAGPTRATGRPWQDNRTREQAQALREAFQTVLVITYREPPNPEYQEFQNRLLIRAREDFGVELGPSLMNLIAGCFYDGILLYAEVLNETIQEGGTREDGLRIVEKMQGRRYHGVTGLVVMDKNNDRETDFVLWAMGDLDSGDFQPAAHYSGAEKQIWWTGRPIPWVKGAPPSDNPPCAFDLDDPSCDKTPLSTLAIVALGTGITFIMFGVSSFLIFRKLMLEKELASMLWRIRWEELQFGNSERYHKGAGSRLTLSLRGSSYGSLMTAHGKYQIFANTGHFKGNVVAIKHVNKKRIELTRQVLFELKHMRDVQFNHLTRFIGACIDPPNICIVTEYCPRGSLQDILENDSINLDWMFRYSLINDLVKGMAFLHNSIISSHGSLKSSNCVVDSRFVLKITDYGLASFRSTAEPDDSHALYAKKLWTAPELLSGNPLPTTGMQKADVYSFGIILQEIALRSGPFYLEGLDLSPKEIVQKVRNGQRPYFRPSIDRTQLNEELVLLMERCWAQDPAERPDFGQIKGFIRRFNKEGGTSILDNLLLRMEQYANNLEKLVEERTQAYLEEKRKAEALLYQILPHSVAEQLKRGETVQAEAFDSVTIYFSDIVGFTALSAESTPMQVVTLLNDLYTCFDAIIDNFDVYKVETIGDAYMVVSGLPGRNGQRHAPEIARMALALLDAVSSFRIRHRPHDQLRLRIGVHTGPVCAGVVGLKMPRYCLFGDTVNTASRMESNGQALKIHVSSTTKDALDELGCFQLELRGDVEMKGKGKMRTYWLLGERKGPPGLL
GalR3 antag: antagonists of human GalR3; O60755; HEK293 GalR3-CNG cAMP membrane potential fluorescence; galR3 body fused to GalR1 C-terminus; inhibition, % at 3 µM; 0.44% of 360,000 active;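 active means inhibition above the screen-wide average plus 3 SD, cut at about 13% in these data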;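 further: forskolin and galanin both at EC90 stimulate the cells; cAMP rise reported by CNG channel membrane potential dye signal; 0% = forskolin plus galanin with DMSO and 100% = forskolin alone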
Arr AP2 block: human beta-arrestin and AP2 interaction inhibition | 0.31% of 340,000 active | FITC-arrestin peptide / GST-AP2 beads, flow cytometry; AP2 beta2 appendage carries R879A mutation | AID 504490 | inhibition, % at 10 µM;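 active means inhibition above a set limit, near 3 SD of compounds lacking own fluorescence, cut at about 54% in these data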;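 further: plate controls were DMSO wells for no effect and 5 µM unlabelled arrestin peptide for full effect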
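Material – AP2 appendage R879A on GSH beads · Buffer or medium – PBS with 0.05% Tween 20 and 0.1% BSA · Probe or stimulus – fluorescein-tagged arrestin peptide at 50 nM final · Incubation – compound with beads 12 min RT, then probe 1 h RT · Detection – high-throughput flow cytometry of beads, ex 488, em 535 nm · Evaluation – percent response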
Arr AP2 CP1: blocks beta-arrestin peptide binding to human AP2. shares compounds with Arr AP2 block. GST-AP2 beads, FITC arrestin peptide binding, flow cytometry; GST-fused beta2-adaptin appendage, R879A mutant. inhibition, % at 10 µM. 2% of 1,300 active;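 active means inhibition above a set limit, roughly 3 SD of non-fluorescent compound noise, cut at about 38% in these data; inactive means inhibition at or below that limit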;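 further: loss of bead fluorescence from 50 nM FITC arrestin peptide bound to appendage; 0% = negative control wells and 100% = excess unlabelled arrestin peptide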
GST-FITC bead: counter-screen for beta-arrestin AP2 inhibitors: GST-GSH bead binding | shares compounds with Arr AP2 block | inhibition, % at 10 µM | AID 588338 | GST-fluorescein binding to GSH beads, fluorescence | 2% of 1,300 active;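 active means inhibition above 50%, about 3 SD of the inhibition seen with non-fluorescent compounds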;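 further: fluorescein maleimide labelled GST captured on 4 micron glutathione beads; higher means more loss of bead fluorescence from quenching or blocked binding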
GalR3 antag conf: GalR3 (human) antagonism, confirmation; shares compounds with GalR3 antag; HEK293 GalR3 CNG cAMP biosensor, membrane potential fluorescence; galR3 fused to GalR1 carboxy tail; challenged with forskolin and galanin at EC90; inhibition, % at 3 µM; 59% of 1,600 active;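 active means inhibition above the primary screen's cutoff, the mean inhibition of all screened compounds plus 3 SD, cut at about 13% in these data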;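 further: 0% = forskolin plus galanin and 100% = forskolin alone with DMSO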
HEK-CNG parental: counter-screen for GalR3 antagonists: nonspecific agonists in parental HEK-CNG cells. AID 652268. shares compounds with GalR3 antag. 10% of 1,600 active. activation, % at 3 µM. HEK293-CNG parental cells, cAMP membrane potential fluorescence; normalised: DMSO wells 0%, forskolin wells 100%; in the data active means activation above about 1.3%
Active calls of the source: *; . = no result shown. The list is not random: actives were taken first. Their share in the collection is about 0.94%.

SMILES | NPR1 activator | GC-B act | GalR3 antag | Arr AP2 block | GalR3 antag conf | HEK-CNG parental | others
COc1cccc(OCC(O)CN2C(C)CCCC2C)c1 (centres undefined) | -2 | 2 | -3 | 0 | . | .
C=CCNc1ncnc2c1ncn2C1OC(CO)C(O)C1O (centres undefined) | 7 | -2 | 99* | 12 | 99* | 1
COc1cc(Cl)c(C)cc1NC(=O)c1ccc(S(C)(=O)=O)cc1 | -7 | 4 | -6 | 55* | . | . | Arr AP2 CP1=-5;GST-FITC bead=-10
COc1ccccc1N(C)S(=O)(=O)c1ccc(Cl)c(C(=O)NCC2(N(C)C)CCCCC2)c1 | -1 | -3 | -2 | -2 | . | . | Arr AP2 CP1=6;GST-FITC bead=2
CN(CCOc1ccc(Cl)cc1)C(=O)c1cccc(S(=O)(=O)N2CCN(Cc3ccccc3)CC2)c1 | -5 | -5 | 31* | -15 | 84* | 1
COc1ccc(-n2nc3ccc(N)cc3n2)cc1 | 12 | -4 | -8 | . | . | .
N#CC(C#N)C(c1ccsc1)c1c(-c2ccccc2)[nH][nH]c1=O (centres undefined) | -24 | -3 | 14* | 6 | 17* | 2.8*
CCOc1cccc(/C=N\NC(=O)Cc2cccs2)c1O | 0 | -5 | . | . | . | .
CCN1/C(=C/c2ccc3cccc(C)c3[n+]2CC)Sc2ccccc21 | -1 | 6 | 49* | 13 | 45* | 10*
Cc1ccc(F)cc1CNC(=O)C1CCC(=O)N(CCc2ccccc2)C1 (centres undefined) | -1 | -3 | 5 | 2 | . | . | Arr AP2 CP1=5;GST-FITC bead=-2
CC(O)c1nc2ccccc2n1CCCc1ccccc1 (centres undefined) | 11 | -2 | -2 | 6 | . | .
COc1ccc(NC(=O)c2ccc(Cc3ccc(C)cc3)o2)cc1 | 3 | -3 | 2 | 23 | . | .
Cc1ccccc1-c1ccc2c(c1)[C@@H]1C[C@H]3[C@@H](CN1CC2)[C@H](C)OC(c1ccccc1)N3C (some centres undefined) | -4 | 6 | -5 | . | . | .
COc1ccc(C2CC(=O)C(c3ccc([N+](=O)[O-])cc3)=CN2Cc2ccccc2)cc1 (centres undefined) | -6 | -7 | -9 | . | . | .
O=C(Nc1ccc(Br)cc1F)c1ccncc1 | 7 | -7 | 22* | 97* | 15* | 0 | Arr AP2 CP1=2;GST-FITC bead=0
CCCC(=O)OCCNc1cc(Sc2nc3ccccc3[nH]2)c2nonc2c1[N+](=O)[O-] | 30 | 25 | 26* | 55* | 35* | 0 | Arr AP2 CP1=0;GST-FITC bead=7
CCN(CC)S(=O)(=O)c1ccc(C(=O)Nc2ccc(Cc3ccncc3)cc2)cc1 | 3 | 0 | 34* | 56* | 76* | 0 | Arr AP2 CP1=7;GST-FITC bead=-6
O=C1NC(Cc2cnc[nH]2)C(=O)N2CCCC12 (centres undefined) | 1 | -1 | -7 | . | . | .
COC(=O)[C@]12C[C@H](CC(=O)NCc3ccc(C)o3)C(=O)N(Cc3ccccc3)C1=C[C@H](COCc1ccccc1)O[C@@H]2C | 0 | 5 | . | . | . | .
Cc1cc(C)nc(/N=C(\N)Nc2ccc(OCCC(C)C)cc2)n1 | -15 | -8 | 45* | 40 | 30* | 6.2*
CC(=O)c1ccc(NC(=O)Cn2cnc(S(=O)(=O)N3CCC(C)CC3)c2)cc1 | 4 | 2 | -5 | 7 | . | .
Cc1ccc(CN2C(=O)CCC2C(=O)NCCCN2CCC(C)CC2)cc1 (centres undefined) | 8 | 1 | . | -3 | 10 | 0 | Arr AP2 CP1=-2;GST-FITC bead=10
CC(C)(C)c1ccc(C(=O)Nc2ccc(CN3CCS(=O)(=O)CC3)cc2)cc1 | 2 | 2 | 34* | 5 | 103* | 0

Source: PubChem BioAssay
